# Source: PubChem BioAssay
# CTSL1 counter: Fasciola hepatica cathepsin L1 inhibitors, primary screen, counter-screen for PFM18AAP inhibitor project, biochemical, QFRET, fluorogenic peptide substrate; inhibition, % at 5.96 µM; AID 1906, 2009; hit rate 0.49% among 300,000; recombinant F. hepatica cathepsin L1, Z-Leu-Arg-MCA fluorescence;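 active = inhibition above the mean of all tested compounds plus 3 SD, set per screening campaign, cut at about 17% in these data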;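 also: 0% = plate median of test compound wells and 100% = 1 µM Z-Phe-Ala-diazomethylketone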
# GSTO1 counter: inhibitors of recombinant GSTO1, primary screen, counter-screen for RBBP9 inhibitor project, biochemical, fluorescence polarization; activity-based probe fluorescence polarization; hit rate 1.1% among 300,000; inhibition, % at 5.96 µM; Glutathione S-transferase omega-1 (Homo sapiens), P78417;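 active = inhibition above the campaign mean inhibition plus 3 SD, cut at about 35% in these data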;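 also: 0% = GSTO1-1 with DMSO and 100% = wells lacking GSTO1-1 enzyme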
# PAD4 inh: human PAD4 inhibitors, primary screen, biochemical, fluorescence polarization, 1536-well format; Protein-arginine deiminase type-4 (Homo sapiens), Q9UM07; recombinant PAD4, RCA probe fluorescence polarization; inhibition, % at 6.36 µM; hit rate 0.41% among 330,000; AID 485272, 2010;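 active = percent inhibition above a cutoff equal to the mean of all tested compounds plus 3 SD, cut at about 15% in these data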;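 also: 0% = PAD4 with RCA probe and DMSO and 100% = probe without PAD4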
# Target sequence (Q9UM07 whole entry, looked up): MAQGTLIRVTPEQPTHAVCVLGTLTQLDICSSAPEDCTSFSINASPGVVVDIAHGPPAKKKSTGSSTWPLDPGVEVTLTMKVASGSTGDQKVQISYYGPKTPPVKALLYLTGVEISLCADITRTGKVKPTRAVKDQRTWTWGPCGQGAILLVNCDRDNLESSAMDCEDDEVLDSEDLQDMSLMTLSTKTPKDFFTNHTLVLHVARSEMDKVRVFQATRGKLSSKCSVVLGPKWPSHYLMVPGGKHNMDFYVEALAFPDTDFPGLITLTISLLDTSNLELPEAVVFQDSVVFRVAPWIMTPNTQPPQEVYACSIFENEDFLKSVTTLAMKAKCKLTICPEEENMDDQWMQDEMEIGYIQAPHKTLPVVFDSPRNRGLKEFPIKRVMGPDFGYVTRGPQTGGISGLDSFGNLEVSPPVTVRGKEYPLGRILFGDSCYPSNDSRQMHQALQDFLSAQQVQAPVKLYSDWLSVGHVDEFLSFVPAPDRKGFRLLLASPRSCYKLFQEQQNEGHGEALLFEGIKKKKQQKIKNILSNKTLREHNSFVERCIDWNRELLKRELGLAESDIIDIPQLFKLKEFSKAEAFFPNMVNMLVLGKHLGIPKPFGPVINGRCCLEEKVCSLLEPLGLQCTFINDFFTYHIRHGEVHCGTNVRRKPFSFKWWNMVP
# TDP2 absorb: human TDP2 enzyme inhibitors, primary screen, biochemical, epi absorbance, recombinant enzyme | hit rate 0.34% among 370,000 | AID 720702, 2013 | T5PNP hydrolysis, p-nitrophenol absorbance 415 nm | inhibition, % at 12.8 µM;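 active = inhibition above the mean of all tested compounds plus 3 SD, set per campaign, cut at about 25% in these data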;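 also: 0% = DMSO with enzyme and 100% = buffer with substrate but no TDP2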
#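 Read-out basis: percent inhibition. System: recombinant human TDP2. Buffer or medium: Mg2+-containing Tris-HCl buffer, pH 7.5. Repeats: single replicate. Timing: reaction 2 h, 37 °C. Benchmarks: high control without enzyme, low control DMSO plus TDP2. Probe or stimulus: 5 mM T5PNP. Doses: 12.8 µM only. Measured by: epi absorbance of p-nitrophenol freed from T5PNP by hydrolysis.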
# GSTO1 inh conf: GSTO1 inhibitor hit confirmation, counter-screen for RBBP9 inhibitor project, biochemical, fluorescence polarization, triplicate; inhibition, % at 5.96 µM; hit rate 54% among 2,400; recombinant GSTO1, probe fluorescence polarization; shares compounds with GSTO1 counter;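 active = inhibition above the primary screen's cutoff, its mean inhibition plus 3 SD, cut at about 35% in these data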;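 also: loss of polarization as inhibitors block binding of rhodamine sulfonate ester activity probe; 0% = GSTO1 with DMSO and 100% = wells lacking GSTO1 enzyme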
# PAD4 confirm: human PAD4 inhibitors, confirmation, biochemical, fluorescence polarization; shares compounds with PAD4 inh; recombinant PAD4, RCA probe fluorescence polarization; inhibition, % at 6.36 µM; hit rate 28% among 1,200;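 active = mean inhibition across replicates above the hit cutoff set by the earlier primary screen, cut at about 15% in these data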;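 also: inhibitors block active-site labeling by the probe so polarization falls; 0% = PAD4 with probe and DMSO and 100% = probe without PAD4 enzyme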
# TDP2 inh conf: human TDP2 enzyme inhibitors, retest, confirmation, biochemical, epi absorbance, recombinant enzyme; shares compounds with TDP2 absorb; absorbance read-out; inhibition, % at 12.8 µM; hit rate 22% among 1,100; AID 743263, 2014; in the data active = inhibition above about 25%;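 also: 0% = vehicle with enzyme and 100% = no enzyme buffer only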
# * hit, by the source's call; x = not tested or not shown. Compounds with a hit are over-represented: about 1.4% of the library has one in this group of screens.
SMILES,CTSL1 counter,GSTO1 counter,PAD4 inh,TDP2 absorb,PAD4 confirm,others
COc1ccc(NC(=O)Nc2ccc(O)c3ccccc23)cc1,-1.4,64.7*,22.8*,44.7*,-2.1,GSTO1 inh conf=5.8;TDP2 inh conf=17.7
CCCCCCCCN1C(=O)N2Cc3cc(OC)ccc3C2CS1(=O)=O (stereo unspecified),x,x,x,6.1,x,
COc1cccc(C(c2c(C)[nH]n(-c3ccccc3)c2=O)c2c(C)[nH]n(-c3ccccc3)c2=O)c1O,-7.0,64.7*,64.5*,80.0*,-3.0,GSTO1 inh conf=37.9*;TDP2 inh conf=6.0
COc1cccc(C(=O)NC(=S)Nc2ccccc2N2CCCCC2)c1,-3.8,-7.3,-0.8,11.4,x,
Fc1ccc2cc(C3=CCCCC3)ncc2c1,x,x,x,14.2,x,
CC(C)(C)NC(=O)C(=O)NC(=O)c1c(F)cccc1Cl,0.4,1.3,-1.7,43.4*,x,TDP2 inh conf=-5.3
CCCC(=O)N(Cc1cc2cc(OC)ccc2[nH]c1=O)c1ccccc1OC,x,x,x,0.0,x,
CC(C)c1ccc(OCCCCCN2CCOCC2)cc1,5.1,1.1,-1.0,10.2,x,
COc1ccc(OC)c(S(=O)(=O)Nc2ccc(O)c3ccccc23)c1,-3.8,59.8*,-1.6,41.0*,x,GSTO1 inh conf=7.7;TDP2 inh conf=7.6
COc1ccc(C2C(C#N)=C(N)Oc3n[nH]c(-c4ccccn4)c32)c(OC)c1OC (stereo unspecified),-2.0,43.0*,-11.0,4.1,x,GSTO1 inh conf=5.9
CC(=O)c1c2c3c(c(Br)ccc3n(C)c1=O)C(=O)c1ccccc1-2,13.8,47.6*,19.7*,-2.7,7.6,GSTO1 inh conf=28.4
Cc1ccccc1Cn1cc(CN2[C@@H](C)COc3cc(Br)ccc3S2(=O)=O)nn1,x,x,x,-4.0,x,
CC(CCc1ccccc1)NC(=O)CNC(=O)COc1ccccc1 (stereo unspecified),1.2,10.5,29.6*,13.5,-2.0,
CN(C)Cc1nc2ccccc2c(=O)n1Cc1nc(-c2cc3ccccc3o2)cs1,1.2,-4.9,1.5,6.5,x,
CCC(CNc1cc(OC)cc2cccnc12)NC1CCCCC1 (stereo unspecified),86.0*,80.2*,89.8*,79.1*,13.7,GSTO1 inh conf=8.8;TDP2 inh conf=24.7*
CC1CCN(c2ccc(/C=N\Nc3nncn3N)cc2[N+](=O)[O-])CC1,-7.3,18.5,30.5*,79.5*,-7.5,TDP2 inh conf=2.0
Cc1[nH]c2ccccc2c1CCNC(=O)c1ccc2c(c1[N+](=O)[O-])C(=O)c1ccccc1C2=O,1.6,9.7,-25.2,1.7,x,
COc1ccc(C2C=C(c3ccc(F)cc3)NC(=S)N2)cc1OC (stereo unspecified),2.4,6.1,5.2,11.1,x,
Cc1cc(NC(=O)COc2ccccc2)n(-c2ccccc2)n1,0.4,-8.0,-4.3,4.1,x,
O=C(NNC(=O)c1cccc(-n2cccc2)c1)c1ccccc1,x,x,-1.1,5.5,x,
CCN(CCO)c1ncnc2c1sc1nc(C(C)C)c3c(c12)CC(C)(C)OC3,2.2,-6.5,1.2,-7.0,x,
COc1ccccc1-c1nnc2n1N=C(c1ccc3c(c1)OCO3)CS2,x,x,x,0.5,x,
Cc1ccc(C=Nc2ccccc2C(N)=O)o1,-1.2,-2.5,-4.3,-3.8,x,
N#CC1(C#N)C(c2ccccc2)OC23CCCCC2C1(C#N)C(=N)O3 (stereo unspecified),-1.4,29.4,11.7,7.9,x,
Cc1ccc(S(=O)(=O)/N=C2\C=C(Nc3cccc(C(=O)O)c3)C(=O)c3ccccc32)c(C)c1,45.6*,93.0*,66.2*,61.9*,50.5*,GSTO1 inh conf=91.5*;TDP2 inh conf=70.5*
SMILES,CTSL1 counter,GSTO1 counter,PAD4 inh,TDP2 absorb,PAD4 confirm,others
COc1cc(NC(C)CCCNC(C)C)c2ncccc2c1OC (stereo unspecified),x,x,x,16.2,x,
Cc1[nH]n(-c2ccccc2)c(=O)c1C(c1ccc(O)c([N+](=O)[O-])c1)c1c(C)[nH]n(-c2ccccc2)c1=O,3.0,59.1*,57.4*,88.7*,x,GSTO1 inh conf=46.6*;TDP2 inh conf=9.3
O=C(CSCc1ccccc1Cl)NCCSc1ccccn1,7.9,7.4,15.9*,1.0,1.1,
COc1cc(Br)c(C(=O)c2nccc3cc(OC)c(OC)cc23)cc1OC,103.0*,93.8*,73.1*,90.8*,58.8*,GSTO1 inh conf=90.3*;TDP2 inh conf=56.1*
COc1ccccc1N(/N=C1\Sc2ccccc2C1=O)C(C)=O,30.4*,44.1*,-15.2,27.8*,x,GSTO1 inh conf=75.0*;TDP2 inh conf=44.8*
O=C(C(Cc1ccccc1)N1C(=O)C2C3C=CC(C3)C2C1=O)N1CCCCCC1 (stereo unspecified),3.5,-1.5,4.6,7.0,x,
O=C(CSc1ccc(Cl)cc1)NC1=NN(c2ccccc2)C(=O)C1,0.7,42.1*,14.8*,25.4*,x,GSTO1 inh conf=6.0;TDP2 inh conf=-0.8
COc1cccc(NC(=O)NCCC2=CCCCC2)c1,-4.0,4.1,-0.9,-13.9,x,
N#Cc1sc2nc(-c3ccccc3)cc(-c3ccco3)c2c1N,3.0,65.8*,46.1*,54.1*,115.6*,GSTO1 inh conf=78.1*;TDP2 inh conf=56.4*
CCCCCCCCSC1=CC(=O)C(OC)=C(OC)C1=O,x,x,x,10.4,x,
COc1cccc(C(c2c(C)[nH]n(-c3ccccc3)c2=O)c2c(C)[nH]n(-c3ccccc3)c2=O)c1OC,1.7,63.7*,72.3*,89.2*,2.7,GSTO1 inh conf=31.0;TDP2 inh conf=32.2*
Cc1ccc(C(=O)NNc2cc(N3CCCC3)nc(N3CCCC3)n2)cc1,0.2,48.6*,8.1,x,x,GSTO1 inh conf=71.6*
COc1ccc2ccc3c(c2c1)N=C[C@]1(O3)N(C)c2ccccc2C1(C)C,-3.6,85.8*,52.5*,41.2*,5.5,GSTO1 inh conf=4.1;TDP2 inh conf=0.2
O=c1[nH]c2cc(Br)c(Br)nc2[nH]1,x,x,x,0.4,x,
O=c1cc(-c2ccc(Cl)cc2)[nH][nH]1,-0.3,49.3*,59.8*,74.3*,-11.0,GSTO1 inh conf=9.9;TDP2 inh conf=10.0
CCN1CCN(C2=C(NS(=O)(=O)c3ccc(Br)cc3)C(=O)c3ccccc3C2=O)CC1,20.2*,58.5*,8.7,28.2*,x,GSTO1 inh conf=30.2;TDP2 inh conf=22.9
Cc1ccc(NC(=O)CN(C)C(=O)c2ccccc2OCc2c(C)noc2C)cc1,1.8,3.1,-0.5,7.8,x,
Cc1[nH]n(-c2ccc(Cl)cc2)c(=O)c1C(=O)c1ccccc1,-2.3,5.5,-6.4,-2.4,x,
CN1C2CCCC1CC(NC(=O)c1nn(C)c3ccccc13)C2 (stereo unspecified),x,x,x,0.9,x,
C=CCOc1ccc(C2NC(=S)NC3=C2CCc2ccccc23)cc1 (stereo unspecified),1.4,8.5,1.9,8.5,x,
COC1=CC(=O)c2c(ccc3ncnc(N)c23)C1=O,x,x,x,84.9*,x,TDP2 inh conf=81.6*
O=C1C[C@@H](c2ccc(O)cc2)Oc2cc(O)cc(O)c21,15.7,6.0,5.7,-5.6,x,
COc1cc(O)c(NC(C)=O)c2nonc12,-2.6,7.4,9.0,48.3*,x,TDP2 inh conf=24.4
